As a reminder, the inhibition in vivo is the drop in the measured response relative to a control, in per cent.

Experimental findings from ChEMBL document CHEMBL3351249, “Potent cholesteryl ester transfer protein inhibitors of reduced lipophilicity: 1,1'-spiro-substituted hexahydrofuroquinoline derivatives” (J Med Chem, 2014) are described below.

The subject of data set [1] is Mus musculus. Description: Increase in HDL-cholesterol in hemizygous human CETP transgenic mouse at 10 mg/kg, po dosed for 5 consecutive days. Type of data set: functional. Summed up: (§1)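 Male hemizygous hCETP or hCETP/hApoB100 transgenic mice, 26−30 weeks, chow-fed. Compound suspended in 0.5% aqueous hydroxyethylcellulose, oral gavage each morning for 5 or 14 days. EDTA blood taken 7 h post-dose (fed for 5-day, after 4 h fast for 14-day) from vena facialis under isoflurane. HDL/LDL cholesterol measured on Cobas Integra 400 Plus. Mean ± SEM, one-way ANOVA with Bonferroni.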

Data set [2] deals with Mus musculus. Description: Increase in HDL-cholesterol in hemizygous human CETP transgenic mouse at 3 mg/kg, po dosed for 5 consecutive days. It is filed as functional. Summed up: as §1
A further data set relates to Plasma. Briefly: Plasma concentration in hemizygous human CETP transgenic mouse at 10 mg/kg, po dosed for 5 consecutive days measured on day 5 and day 7 post dose. It is filed as ADME, organism-based. More on the design: dose 10 mg/kg, route oral. The following applies: in vivo.
Data set [3] has as its system Mus musculus. Briefly: Reduction in plasma LDL-cholesterol in human CETP/human ApoB-100 transgenic mouse at 3 mg/kg, po dosed for 14 consecutive days. It is filed as functional. Summed up:
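Hemizygous male human CETP/human apoB100 transgenic mice (B6.SJL-Tg(APOA-CETP)1Dsg Tg(APOB)1102Sgy N10), aged 26–30 weeks and chow-fed, received oral gavage each morning for 14 consecutive days. Compound was suspended in 0.5% aqueous hydroxyethylcellulose. EDTA blood was taken from the facial vein under isoflurane 7 h post-dose after a 4 h fast. Plasma LDL-cholesterol fraction was measured on an automated analyzer. Data are mean ± SEM.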

For the next data set, the system named is Liver. Description: Drug concentration in liver of hemizygous human CETP transgenic mouse at 3 mg/kg, po dosed for 5 consecutive days measured on day 3 after cessation of drug treatment. It is filed as ADME, organism-based. On the set-up: dose 3 mg/kg, route oral. The following applies: in vivo. Summed up:
(§2)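 Male hCETP transgenic mice given oral doses for 5 days in 0.5% hydroxyethylcellulose. Tissues and plasma collected at day 3 and day 21 after the last dose. Fat diluted 6:1 with acetonitrile and homogenized. Analysis by LC/MS/MS on a C18 column with QCs at 4.0−1000 nM, accepted within 30% of target.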

The test system of a further data set is Kidney. Briefly: Drug concentration in kidney of hemizygous human CETP transgenic mouse at 3 mg/kg, po dosed for 5 consecutive days measured on day 3 after cessation of drug treatment. It is filed as ADME, organism-based. More on the design: dose 3 mg/kg, route oral. The following applies: in vivo. An outline of the steps: as §2
Data set [4] in a line: Drug concentration in muscle of hemizygous human CETP transgenic mouse at 3 mg/kg, po dosed for 5 consecutive days measured on day 21 after cessation of drug treatment. Type of data set: ADME, organism-based, Muscle tissue. On the set-up: dose 3 mg/kg, route oral. The conditions noted are these: read-out: Drug uptake. Summed up: as §2
A short description of data set [5]: Drug concentration in liver of hemizygous human CETP transgenic mouse at 3 mg/kg, po dosed for 5 consecutive days measured on day 21 after cessation of drug treatment. The conditions noted are these: read-out: Drug uptake. On the set-up: dose 3 mg/kg, route oral. It is filed as ADME, organism-based. Summed up:
as §2

Data set [6] in a line: Drug concentration in testes of hemizygous human CETP transgenic mouse at 3 mg/kg, po dosed for 5 consecutive days measured on day 21 after cessation of drug treatment. Type of data set: ADME, organism-based, Testis. On the set-up: dose 3 mg/kg, route oral. The conditions noted are these: male, read-out: Drug uptake. An outline of the steps:
as §2

The test system of data set [7] is Cynomolgus monkey. Description: Effect on blood pressure in cynomolgus monkey up to 100 mg/kg by telemetry. Type of data set: ADME, organism-based, Macaca fascicularis. More on the design: dose 100 mg/kg. The conditions noted are these: in vivo. An outline of the steps: (§3)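 Acute telemetry study in conscious cynomolgus monkeys at doses up to 100 mg/kg. Blood pressure, left ventricular pressure, contractility, heart rate and ECG (PR, QRS, QT) recorded. Exposure followed as Cmax and MRT.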

Data set [8] relates to Cynomolgus monkey. Description: Effect on heart rate in cynomolgus monkey up to 100 mg/kg by telemetry. It is filed as ADME, organism-based, Macaca fascicularis. On the set-up: dose 100 mg/kg. The following applies: in vivo. Summed up:
as §3

The test system of data set [9] is Cynomolgus monkey. Description: Effect on electrocardiogram parameters in cynomolgus monkey assessed as changes in PR-interval up to 100 mg/kg by telemetry. It is filed as ADME, organism-based, Macaca fascicularis. On the set-up: dose 100 mg/kg. The following applies: in vivo. Summed up: as §3
Data set [10] relates to Cynomolgus monkey. Description: Effect on electrocardiogram parameters in cynomolgus monkey assessed as changes in QRS-complex up to 100 mg/kg by telemetry. Type of data set: ADME, organism-based, Macaca fascicularis. On the set-up: dose 100 mg/kg. The following applies: in vivo. Summed up:
as §3

In data set [11] the test system is Cynomolgus monkey. Description: Effect on electrocardiogram parameters in cynomolgus monkey assessed as changes in QT-interval up to 100 mg/kg by telemetry. Type of data set: ADME, organism-based, Macaca fascicularis. On the set-up: dose 100 mg/kg. The following applies: in vivo. Summed up:
as §3

As for `CC(C)c1nc2c(c3c1[C@@H](c1ccc(C(F)(F)F)cc1)OC31CCOCC1)[C@@H](O)CC(C)(C)C2`, the Activity with Mus musculus [1] is on record as 37.4%; with Mus musculus [2], 74.4%; in the data set on Cynomolgus monkey [7] it was “Non-toxic”; with Cynomolgus monkey [8], “Non-toxic”; with Cynomolgus monkey [9] it was “Non-toxic”; in the data set on Cynomolgus monkey [10] it was “Non-toxic”. Further, the Activity result in the data set on Cynomolgus monkey [11] is given as “Non-toxic”. Further, the concentration in the data set with Plasma turned out to be 671 nM. For the same compound, at 3 mg/kg the inhibition in vivo with Mus musculus [3] was 49%. Further, the Drug uptake result with Liver and in the data set with Kidney was “Active” each time. Moreover, the concentration at 21 days after cessation of treatment in data set [4], in [5] and in [6] was below 30 nM each time.
